Screens from PubChem BioAssay.
Most compounds without a hit are left out; they make up all but 2.1% or so of the library.
ARNT TACC3 PPI: ARNT/TACC3 interaction disruption; Q9Y6A5; AlphaScreen His-ARNT PAS-B/GST-TACC3 binding, luminescence; TACC3 fragment carries E629A point mutation; inhibition, % at 9.99 µM; 390,000 compounds, 0.66% hits; AID 623870;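 active = mean inhibition of replicates at least 50% and at least half of replicates each reaching 50%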
CAL PDZ FP-1: inhibitors of human CAL PDZ peptide binding; inhibition, % at 24.9 µM; 300,000 compounds, 0.92% hits; Q9HD26; purified CAL PDZ, TMR-peptide fluorescence polarization, 1 h;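 active = mean inhibition of at least 30% with at least half of replicates also reaching 30%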
SR-BI DiI inh: inhibitors of mouse SR-BI mediated HDL lipid uptake. Q61009. ldlA[mSR-BI] CHO cells, DiI-HDL uptake fluorescence, 3 h. inhibition, % at 12.5 µM. 320,000 compounds, 0.96% hits. AID 488896;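 active = mean replicate inhibition of at least 70% and a set share of replicates each scoring 70 or more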
Target sequence (Q61009 whole entry, looked up): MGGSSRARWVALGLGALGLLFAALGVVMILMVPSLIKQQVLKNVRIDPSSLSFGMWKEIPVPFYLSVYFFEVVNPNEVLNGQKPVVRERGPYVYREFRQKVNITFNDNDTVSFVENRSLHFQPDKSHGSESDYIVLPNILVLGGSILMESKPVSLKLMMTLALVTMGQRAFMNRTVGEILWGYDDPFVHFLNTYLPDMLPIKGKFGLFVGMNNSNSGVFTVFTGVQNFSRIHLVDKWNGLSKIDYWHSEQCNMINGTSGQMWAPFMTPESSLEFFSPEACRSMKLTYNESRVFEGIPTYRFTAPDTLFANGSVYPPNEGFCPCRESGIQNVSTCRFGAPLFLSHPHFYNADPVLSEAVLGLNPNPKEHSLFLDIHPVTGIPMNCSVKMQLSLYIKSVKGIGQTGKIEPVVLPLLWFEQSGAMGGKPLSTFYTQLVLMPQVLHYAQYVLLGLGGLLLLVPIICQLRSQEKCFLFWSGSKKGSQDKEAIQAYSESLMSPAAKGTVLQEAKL
SR-BI DiI-HDL act: enhances SR-BI lipid uptake from DiI-HDL | CHO ldlA[mSR-BI] cells, DiI-HDL uptake fluorescence, 3 h; 100 = double the neutral-control signal | activation, % at 12.5 µM | 320,000 compounds, 0.096% hits;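 active = mean replicate activation of at least 60% and every replicate at or above 60%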
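Test system: SR-BI-overexpressing, LDLR-lacking CHO cells; Also added: labelled HDL, 10 µg/mL; Measured by: bottom-read cell fluorescence after medium removal, ex 550/em 595 nm; Timing: 3 h uptake period with compound, 37 °C; Buffer or medium: F12, 0.5% BSA, 25 mM HEPES; Doses: single compound concentration, delivered by pin transfer.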
miR122 inh: inhibitors of miR-122 in Huh7 cells. Huh7 miR-122 Renilla luciferase sensor, 48 h; neutral wells = 0, positive control = 100. activation (reporter increase), % at 12.5 µM. 340,000 compounds, 0.3% hits. AID 602342;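 active = mean replicate activation score at least 90 and every replicate individually at or above 90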;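 also: higher luciferase means less miR-122 activity so hits act as miR-122 inhibitors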
CAL PDZ FP-2: human CAL PDZ-peptide interaction inhibition. Q9HD26. inhibition, % at 20 µM. purified CAL PDZ, TMR-peptide fluorescence polarization, 1 h. AID 504414. 330,000 compounds, 0.02% hits;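 active = highest replicate inhibition of at least 40%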
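Material: tagged CAL PDZ protein CerCALP, purified; buffer or medium: sodium phosphate/NaCl buffer pH 7.4 with TCEP, IgG, Thesit; also added: fluorescent TMR peptide probe; schedule: 1 h incubation at room temperature before polarization reading; technique: fluorescence polarization from S- and P-plane intensities, G-factor corrected; control set: unlabelled peptide and DMSO controls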
Hits are given with their value; . = inactive; ? = inconclusive; / = not tested or not shown; [ ] = another dose, or the depositor's remark.

SMILES	ARNT TACC3 PPI	CAL PDZ FP-1	SR-BI DiI inh	SR-BI DiI-HDL act	miR122 inh	CAL PDZ FP-2
Oc1ccc(/C=N/NC(=S)Nc2cccnc2)c(O)c1	65	.	.	.	/	.
C[C@H](CO)N1C[C@H](C)[C@H](CN(C)C(=O)c2ccncc2)OCCCC[C@H](C)Oc2ccc(NC(=O)C3CCCCC3)cc2C1=O	/	/	/	/	.	/
CN1C(=O)c2cc(NC(=O)Cc3ccccc3)ccc2OC[C@@H]2O[C@H](CC(=O)NCc3ccc(Cl)cc3)CC[C@@H]21	.	/	/	/	293[16.7 µM]	/
CCOc1ccc(C(=O)Nc2ccccc2N2CCOCC2)cc1	.	.	.	.	.	.
C[C@@H]1CN([C@@H](C)CO)C(=O)c2cc(NC(=O)Nc3ccc(F)cc3)ccc2O[C@H]1CN(C)S(=O)(=O)c1ccccc1	.	/	/	/	.	/
COc1cccc(NC(=O)N2C[C@H](O)COC[C@H]3O[C@@H](CC(=O)NCc4ccccc4F)CC[C@@H]32)c1	.	/	/	/	.	/
O=C(N/N=C/C=C/c1ccccc1)c1cnccn1	.	.	.	240	.	.
Cc1ccccc1NC(=O)Cc1ccccc1	.	69.6	.	.	.	.
Cc1nc2ccccc2c(=O)n1/N=C/c1ccccc1	.	.	.	.	.	.
C[C@H](CO)N1C[C@H](C)[C@H](CN(C)C(=O)NC2CCCCC2)Oc2ccc(NC(=O)CCCN(C)C)cc2C1=O	.	/	/	/	.	/
O=C1NC(=O)N(Cc2ccccc2)CC1Br (stereo not drawn)	.	31	.	.	.	.
COc1cccc(-c2cc(C(F)(F)F)n3nc(C(=O)N4CCCCC4c4cccnc4)cc3n2)c1 (stereo not drawn)	.	.	77	.	.	.
CC1CC(=O)c2c(cc3c(-c4c(O)cc(O)c5c(O)c6c(cc45)OC(C)CC6=O)c(O)cc(O)c3c2O)O1 (stereo not drawn)	95.7	.	116.9	.	.	.
C[C@H]1CN([C@@H](C)CO)C(=O)c2cc(C3=CCCCC3)cnc2O[C@@H]1CN(C)C(=O)Cc1ccncc1	/	/	/	/	.	/
Cc1c(C(=O)c2ccc(N(C)C)cc2)c2ccccn2c1CCC#N	.	.	72.9	.	.	.
CO[C@H]1CN(C)C(=O)c2ccc(NS(=O)(=O)c3ccccc3)cc2OC[C@H](C)N(Cc2cccnc2)C[C@@H]1C	.	/	/	/	/	/
C[C@H](CO)N1C[C@H](C)[C@@H](CN(C)C(=O)c2ccccc2)OCCCC[C@H](C)Oc2ccc(NC(=O)NC3CCCCC3)cc2C1=O	.	/	/	/	.	/
Cc1c2cc[n+](CCN3CCCCC3)cc2c(C)c2c1[nH]c1ccc(O)cc12	49.1	.	.	.	/	.
CCOC(=O)C1(CCOc2ccccc2)CCN(Cc2nccn2CC)CC1	.	33	.	.	/	.
Cc1ccc(C)c(NC(=O)CCC(=O)N/N=C/c2cc([N+](=O)[O-])ccc2O)c1	49	.	.	.	.	.
OCCCNc1nc(-c2ccc(Cl)cc2)nnc1-c1ccccc1	.	.	.	.	.	.
COc1ccc2cc(C(c3nnnn3C3CCCC3)N3CCCCCC3)c3nnnn3c2c1 (stereo not drawn)	.	.	.	.	.	/
CCCN1C[C@H](C)[C@@H](OC)CN(C)C(=O)c2cc(NC(=O)Nc3cccc(OC)c3)ccc2OC[C@H]1C	/	/	/	/	.	/
COc1ccc(NC(=O)Nc2cccc3ccccc23)c(OC)c1	.	.	71	.	.	.
COc1cc(OC)c(/C=N/NC(=O)c2ccc(NC(C)=O)cc2)cc1Br	.	.	?	.	/	.
SMILES	ARNT TACC3 PPI	CAL PDZ FP-1	SR-BI DiI inh	SR-BI DiI-HDL act	miR122 inh	CAL PDZ FP-2
CCOc1ccc(C(=O)NC2CC3CCCC(C2)N3Cc2ccccc2)cc1 (stereo not drawn)	.	.	.	.	.	50
C[C@H](CO)N1C[C@H](C)[C@@H](CN(C)C(=O)C2CCCCC2)Oc2ncc(C#CC3CCCC3)cc2C1=O	.	/	/	/	.	/
O=C(/C(=C\c1ccccc1)c1nc2ccccc2[nH]1)c1ccc(Cl)cc1	.	.	.	.	/	.
COCC(=O)Nc1ccc2c(c1)C(=O)N(C)[C@H]1CC[C@H](CC(=O)N3CCc4ccccc4C3)O[C@H]1CO2	.	/	/	/	.	/
Fc1cccc(Cc2noc(CN3CCSCC3)n2)c1	.	57	.	.	/	.
CC1CCN(C(=S)c2ccc(O)cc2)CC1	.	/	.	.	248	.
Cc1oc(-c2ccccc2)nc1C(=O)OCC(=O)NC(=O)NCC(C)C	.	36.8	.	.	.	.
CN1C(=O)c2cc(NC(=O)Cc3ccccc3)ccc2OC[C@@H]2O[C@H](CC(=O)NCC3CC3)CC[C@@H]21	.	/	/	/	233[16.7 µM]	/
CCCC#Cc1ccc2c(c1)O[C@H](CN(C)Cc1cccnc1)[C@H](C)CN([C@@H](C)CO)S2(=O)=O	.	/	/	/	.	/
Cc1nn(-c2ccccc2)c(N2CCCC2)c1/C=N/NC(=O)c1ccccc1O	.	/	.	.	/	.
COc1ccc(S(=O)(=O)NC2CCCCC2)c(C)c1C	.	.	.	.	111.4	.
C[C@H]1CN([C@@H](C)CO)S(=O)(=O)c2ccc(/C=C/c3ccccc3)cc2O[C@H]1CN(C)C	.	/	/	/	.	/
CCN(CC)c1ccc(/C=C(/C#N)c2nc3ccc(C)cc3[nH]2)c(OC(C)C)c1	.	.	102	.	.	.
COCCCNC(=O)Cc1ccc(S(=O)(=O)N2CCOCC2)s1	/	43	.	.	.	.
COc1ccc(/C=C(\C#N)C(=O)NCC(c2ccc(F)cc2)N2CCOCC2)cc1 (stereo not drawn)	.	78	.	.	.	.
COc1ccc(-c2[nH]c(-c3cc(OC)c4c(c3)OCO4)nc2-c2ccccc2)cc1	.	.	88.1	.	.	.
O=C1C=C(c2c(O)ccc3ccccc23)c2ccccc2C1=O	.	.	.	.	.	.
O=C(O)CC(C(=O)Nc1ccc(Cl)cc1Cl)C1CCCO1 (stereo not drawn)	.	.	.	.	/	.
CCN(CC)c1ccc(NS(=O)(=O)c2ccc(OC)cc2)cc1	.	66	.	.	/	.
O=[N+]([O-])c1ccc(Sc2cccc3cccnc23)cc1	.	.	.	.	.	.
COc1cccc(C(=O)Nc2ccc3nc(N4CCOCC4)cc(C)c3c2)c1	.	.	79	.	.	.
CC1(C)CC(=O)C2=C(C1)OC(N)=C(C#N)C2c1cccs1 (stereo not drawn)	.	.	.	.	.	.
C[C@H](CO)N1C[C@H](C)[C@H](CN(C)C(=O)C2CCOCC2)Oc2ncc(Br)cc2C1=O	.	/	/	/	.	/
COc1cccc(NC(=O)/C=C/c2ccccc2[N+](=O)[O-])c1	.	.	.	.	/	.
COc1cc(OC)cc(C(=O)OCC(=O)Nc2nnc(-c3ccccc3)o2)c1	.	/	.	.	.	.
COc1cccc(C(=O)Nc2nnc(CCS(=O)(=O)c3ccc(C)cc3)s2)c1	.	.	.	.	.	.
CCOc1ccccc1/C=N/NC(=O)Cc1csc(Nc2cccc(C(F)(F)F)c2)n1	.	.	/	/	.	.
